Results taken from ChEMBL document CHEMBL1133631, “Synthesis of potent agonists of the D-myo-inositol 1,4, 5-trisphosphate receptor based on clustered disaccharide polyphosphate analogues of adenophostin A” (J Med Chem, 2000).

Experiments:
[1] = Binding affinity was measured by equilibrium competing with [3H]IP3 (Inositol 1,4,5-trisphosphate receptor)
In short: (§1)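 Membranes from livers of male Wistar rats were Percoll-purified. A 0.1 mg protein sample in 50 mM Tris, 1 mM EGTA, pH 8.3 was incubated 5 min at 4 °C with [³H]IP₃ (45 nCi, 40 Ci/mmol) and competing ligand. The incubation was stopped by centrifugation, and pellets were scintillation-counted. Parameters came from logistic fits. Nonspecific binding was 10–15%. Triplicate, means ± SEM.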

[2] = Hill coefficient for equilibrium binding was evaluated (Inositol 1,4,5-trisphosphate receptor); in short: as §1
[3] = Concentration response relationship was used to measure half-maximally effective agonist concentration.; assay type: functional
In short: (§2)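 Saponin-permeabilized hepatocytes (10⁶ cells·mL⁻¹, 10 µg·mL⁻¹ saponin) loaded to steady state with ⁴⁵Ca²⁺ (20 µCi·mL⁻¹) for 5 min at 37 °C in cytosol-like medium (free Ca²⁺ 200 nM, 7.5 mM ATP, FCCP, PIPES pH 7.0). Cells diluted 5-fold into ATP-free medium with 1.25 µM thapsigargin; ligand added after 15 s, stores filtered 60 s later. Logistic fits gave maximal response, EC50 and Hill slope; means ± SEM.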

[4] = compound was tested and the Ratio of EC50 and Kd was found out.; assay type: functional
[5] = Hill coefficient for [Ca2+] release was evaluated; assay type: functional; in short: as §2
[6] = tested on: IP3 receptor (Rattus norvegicus); test: [Ca2+] release with 10 uM was measured by non-specific binding method.
[7] = tested on: IP3 receptor (Rattus norvegicus); test: Maximal Ca+ release response was determined from permeabilized rat hepatocyte assay
[8] = Ratio of EC50 and Kd; assay type: functional
[9] = tested on: IP3 receptor (Rattus norvegicus); test: Concentration response relationship was fitted to logistic equations using kaleidagraph software from which maximal response was measured.

Molecule `O=P(O)(O)OC1[C@@H](OP(=O)(O)O)C(CO)O[C@@H](O[C@@H]2[C@H](OP(=O)(O)O)C(OCCCc3ccccc3)O[C@@H]2CO)[C@H]1O` (stereo partly specified) has a Kd [1] of 3.1 nM, a Hill slope [2] of 1.16 and an EC50 [3] of 381 nM. The Ratio [4] was 123, the Hill slope [5] was 3.9 and the IP3-sensitive Ca2+ stores [6] was 87%. The Max response [7] was 34%.

In the case of `CO[C@@H]1O[C@H](CO)[C@@H](O[C@H]2O[C@@H](CO)[C@@H](OP(=O)(O)O)[C@H](OP(=O)(O)O)[C@@H]2O)[C@H]1OP(=O)(O)O`, the Kd [1] is reported as 4.4 nM, the Hill slope [2] is reported as 0.99 and the EC50 [3] is reported as 484 nM. For the same molecule, the Ratio [4] was 110, the Hill slope [5] was 3.4 and the IP3-sensitive Ca2+ stores [6] was 89%. It also gave a Max response [7] of 33%.

For `O=P(O)(O)OC1[C@@H](OP(=O)(O)O)C(O)C(O)[C@@H](OP(=O)(O)O)[C@H]1O` (stereo partly specified), the Kd [1] was 1.7 nM, the Hill slope [2] was 0.88 and the EC50 [3] was 201 nM. For the same molecule, the Ratio [8] was 120, the Hill slope [5] was 2.9 and the Max response [9] was 32%.

With `CCCOC1O[C@H](CO)[C@H](O[C@@H]2OC(CO)[C@H](OP(=O)(O)O)C(OP(=O)(O)O)[C@@H]2O)[C@@H]1OP(=O)(O)O` (stereo partly specified) the Kd [1] was 4.7 nM, the Hill slope [2] was 0.97 and the EC50 [3] was 491 nM. The Ratio [4] was 104, the Hill slope [5] was 2.1 and the IP3-sensitive Ca2+ stores [6] was 87%. For the same molecule, the Max response [7] was 42%.

Molecule `O=P(O)(O)OC1[C@@H](OP(=O)(O)O)C(CO)O[C@@H](O[C@@H]2[C@H](OP(=O)(O)O)C(OCCCc3ccc(CCCOC4O[C@H](CO)[C@H](O[C@@H]5OC(CO)[C@H](OP(=O)(O)O)C(OP(=O)(O)O)[C@@H]5O)[C@@H]4OP(=O)(O)O)cc3)O[C@@H]2CO)[C@H]1O` (stereo partly specified) has a Kd [1] of 3.6 nM, a Hill slope [2] of 0.95 and an EC50 [3] of 215 nM. It also gave a Ratio [8] of 60, a Hill slope [5] of 2.2 and an IP3-sensitive Ca2+ stores [6] of 92%. For the same molecule, the Max response [9] was 31%.

For `O=P(O)(O)OC1[C@@H](OP(=O)(O)O)C(CO)O[C@@H](O[C@@H]2[C@H](OP(=O)(O)O)C(OCCCc3cc(CCCOC4O[C@H](CO)[C@H](O[C@@H]5OC(CO)[C@H](OP(=O)(O)O)C(OP(=O)(O)O)[C@@H]5O)[C@@H]4OP(=O)(O)O)c(CCCOC4O[C@H](CO)[C@H](O[C@@H]5OC(CO)[C@H](OP(=O)(O)O)C(OP(=O)(O)O)[C@@H]5O)[C@@H]4OP(=O)(O)O)cc3CCCOC3O[C@H](CO)[C@H](O[C@@H]4OC(CO)[C@H](OP(=O)(O)O)C(OP(=O)(O)O)[C@@H]4O)[C@@H]3OP(=O)(O)O)O[C@@H]2CO)[C@H]1O` (stereo partly specified), the Kd [1] was 4.3 nM, the Hill slope [2] was 1.04 and the EC50 [3] was 161 nM. It also gave a Ratio [8] of 37, a Hill slope [5] of 2.1 and an IP3-sensitive Ca2+ stores [6] of 101%. The Max response [9] was 42%.
